Results reported in ChEMBL document CHEMBL4038278, “Structural modifications of diarylpyrimidines (DAPYs) as HIV-1 NNRTIs: Synthesis, anti-HIV activities and SAR” (Bioorg Med Chem, 2017).
pEC50: −log10 of the molar value.

Experiments:
[1] = system: Human immunodeficiency virus 2; test: Antiviral activity against HIV-2 ROD infected in human MT4 cells assessed as protection against virus induced cytopathic effect measured at 5 days post infection by MTT assay; assay type: functional, cell-based; conditions: Human immunodeficiency virus 2, ISOLATE ROD, MT4, 120 h
Procedure, shortened: (§1)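 MT-4 cells spun down (5 min, 220 g), resuspended at 6 x 10^5 cells/mL and infected with 100-300 CCID50 virus. Serial 5-fold compound dilutions added at infection, triplicate wells. After 5 days, viability read by MTT reduction at 540 and 690 nm using the median of three wells. […] Mean of at least three independent experiments.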

[2] = Inhibition of HIV-1 3B wild type reverse transcriptase infected in human MT4 cells assessed as protection against virus-induced cytopathic effect measured at 5 days post infection by MTT assay; assay type: cell-based; conditions: Human immunodeficiency virus 1, 3B, MT4, 120 h; procedure, shortened: as §1
[3] = Selectivity index, ratio of CC50 for human MT4 cells to EC50 for HIV-1 3B wild type reverse transcriptase infected in human MT4 cells; assay type: toxicity, cell-based; conditions: read-out: Ratio CC50/EC50
Procedure, shortened: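 SI calculated as CC50 in mock-infected MT-4 cells divided by EC50 against HIV-1 IIIB. Both values come from the same 5-day MTT run, with infected and mock-infected triplicate series tested in parallel.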

[4] = Cytotoxicity against human MT4 cells assessed as reduction in cell viability after 5 days by MTT assay; assay type: cell-based
Procedure, shortened: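 Mock-infected exponentially growing MT-4 cells (6 x 10^5 cells/mL) given serial 5-fold compound dilutions in triplicate wells in parallel with the infected series. Viability measured by MTT after 5 days, absorbance at 540/690 nm, median of three wells. […] Mean of at least three independent experiments.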

Row | Structure (SMILES) | pEC50 [1] | pEC50 [2] | selectivity ratio [3] | CC50 at 120 h [4] [µM]
1 | COc1cccc(COc2ccnc(Nc3ccc(C#N)cc3)n2)c1 | < 3.93 | 7.60 | 4720 | 118
2 | N#Cc1ccc(Nc2nccc(OCc3cccc4ccccc34)n2)cc1 | < 5.11 | 7.82 | 513 | 7.7
3 | N#Cc1ccc(Nc2nccc(OCc3ccc(Br)cc3F)n2)cc1 | < 3.85 | 6.66 | 641 | 141
4 | N#Cc1ccc(Nc2nccc(OCc3cccnc3)n2)cc1 | < 5.19 | 6.11 | 8 | 6.4
5 | N#Cc1ccc(Nc2nccc(OCc3ccc(Br)cc3)n2)cc1 | < 4.80 | 5.33 | 3.4 | 16
6 | N#Cc1ccc(Nc2nccc(OCc3ccccc3Cl)n2)cc1 | < 3.84 | 7.47 | 4420 | 146
7 | Cc1ccc(COc2ccnc(Nc3ccc(C#N)cc3)n2)cc1 | < 4.09 | 6.80 | 495 | 81
8 | N#Cc1ccc(COc2ccnc(Nc3ccc(C#N)cc3)n2)cc1 | < 3.68 | 5.85 | 149 | 209
9 | COc1cc(COc2ccnc(Nc3ccc(C#N)cc3)n2)cc(OC)c1 | < 4.36 | 8.05 | 4940 | 44.2
10 | N#Cc1ccc(Nc2nccc(NCc3ccccn3)n2)cc1 | < 5.07 | 8.12 | 1120 | 8.5
11 | N#Cc1ccc(Nc2nccc(OCc3ccc(Cl)cc3)n2)cc1 | < 3.81 | 6.08 | 186 | 156
12 | Cc1ccccc1COc1ccnc(Nc2ccc(C#N)cc2)n1 | < 4.92 | 6.80 | 75 | 12
13 | COc1ccc(COc2ccnc(Nc3ccc(C#N)cc3)n2)cc1 | < 3.99 | 6.00 | 102 | 102
14 | CC(C)Nc1cccnc1N1CCN(C(=O)c2cc3cc(NS(C)(=O)=O)ccc3[nH]2)CC1 [DELAVIRDINE] | – | 7.43 | – | 23
15 | O=C1Nc2ccc(Cl)cc2[C@@](C#CC2CC2)(C(F)(F)F)O1 [EFAVIRENZ] | – | 8.14 | – | –
16 | Cc1cc(C#N)cc(C)c1Oc1nc(Nc2ccc(C#N)cc2)nc(N)c1Br [ETRAVIRINE] | – | 8.38 | – | 1.9
17 | Cc1ccnc2c1NC(=O)c1cccnc1N2C1CC1 [NEVIRAPINE] | – | 6.68 | – | > 15
18 | Cc1cn([C@H]2C[C@H](N=[N+]=[N-])[C@@H](CO)O2)c(=O)[nH]c1=O [ZIDOVUDINE] | – | 7.96 | – | –
